# UPR XBP1 act = activators of adaptive arm of unfolded protein response (XBP1); CHO-XBP1 luciferase reporter, IRE1-XBP1 UPR activation, luminescence; percent of tunicamycin response, DMSO as zero; activation, % at 20 µM; 330,000 compounds, 0.33% hits; AID 463104;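 active = versus positive control, 20 µM dose yields 30% or more activation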
#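 incubation = overnight seeding at 37 °C, 6 h compound treatment at 37 °C | assay system = CHO-XBP1 cells stably carrying IRE1-XBP1-driven luciferase reporter | input = 1000 cells per well | detection = luciferase luminescence | dosing = single point, 20 µM final compound, 1% DMSO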
# Jurkat NFkB inh = inhibitors of the PMA/ionomycin-induced NF-kB reporter in Jurkat cells | PMA/ionomycin-induced NF-kB luciferase reporter, luminescence | inhibition, % at 4 µM | 330,000 compounds, 0.53% hits | AID 435003; in the data active = inhibition above about 50%
# CHOP inh = inhibitors of CHOP induction in ER stress response; AID 2732; 220,000 compounds, 3.8% hits; inhibition, % at 10 µM; CHO-K1 CHOP-promoter luciferase, tunicamycin-induced, 15-18 h;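 active = compounds that reduced the stress-induced luciferase reporter signal by more than about 70% of percent inhibition, limit read from the data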
# CHOP UPR activ = activators of apoptotic arm of unfolded protein response (CHOP) | CHO-CHOP luciferase reporter, UPR activation, luminescence; percent of tunicamycin response over DMSO baseline | activation, % at 10 µM | 330,000 compounds, 0.34% hits;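 active = at 10 µM dose, activation of 40% or more, normalized to positive control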
#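 measured by = luciferase luminescence | assay system = CHO-CHOP cells, stable luciferase reporter of PERK-eIF2a-CHOP signalling | amount = 500 reporter cells seeded per well | timing = 6 h compound exposure at 37 °C after overnight seeding | controls = positive tunicamycin 10 µg/mL, negative DMSO alone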
# 697 NFkB inh = lowers PMA/ionomycin-induced NF-kB signal in 697 B cells | 697 B-cell NF-kB luciferase reporter, 16 h | inhibition, % at 4 µM | 330,000 compounds, 0.33% hits | AID 435022; in the data active = inhibition above about 35%
# Jurkat NFkB conf = inhibitors of the PMA/ionomycin-induced NF-kB reporter in Jurkat cells, retest. shares compounds with Jurkat NFkB inh. Jurkat NF-kB luciferase, 16 h. inhibition, % at 4 µM. 2,700 compounds, 27% hits. AID 435020;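 active = inhibition reaching about 45% at 4 µM in either replicate, limit read from the data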
# Numbers stand for hits; - = inactive; . = no result given. Many of the other results were omitted from the sample, so hits are more common in it than they were.
SMILES,UPR XBP1 act,Jurkat NFkB inh,CHOP inh,CHOP UPR activ,697 NFkB inh,Jurkat NFkB conf
O=C(Nc1ccc(S(=O)(=O)N2CCOCC2)cc1)c1cc(-c2cc(Cl)ccc2O)n[nH]1,-,-,-,-,-,.
O=C(CSc1nc(-c2ccco2)cc(C(F)(F)F)n1)Nc1ccc2c(c1)CCC2,-,61,-,-,-,-
O=C(O)CC/C(=C\c1ccccc1[N+](=O)[O-])c1nc2ccccc2s1,-,-,-,-,-,.
CN(C)c1ccc(/C=N/n2ncc3ccccc32)cc1,-,-,-,-,-,-
CC1(C(=O)OCC(=O)NNC(=O)COc2ccc(Cl)cc2)CC1(Cl)Cl (centres undefined),-,-,.,-,-,.
CCOc1ccc(CCNC(=O)CSc2nc3ncc(Cl)cc3[nH]2)cc1OCC,-,-,.,-,-,.
COc1ccc(OC(=O)COc2ccc(Cl)cc2)cc1,-,-,.,-,-,.
COC(=O)c1ccc(Nc2cc(C)nc3ccc(C)cc23)cc1,-,59,-,-,-,-
COc1ccc(OC)c(Nc2cc(C)nc3ccc(C)cc23)c1,-,62,.,-,-,-
CCc1ccccc1N(CC)C(=O)CCc1nc(-c2ccc(C)cc2)no1,-,-,-,-,-,.
CCC1(c2ccccc2)NC(=O)N(CC(=O)Nc2cc(C(F)(F)F)ccc2N2CCCC2)C1=O (centres undefined),-,54,.,-,-,-
Oc1ccccc1/C=N/Nc1cccc2cccnc12,-,-,-,-,-,-
COc1cc(Nc2ccc(C)cc2)c([N+](=O)[O-])nc1[N+](=O)[O-],-,58,-,-,-,50
CCOC(=O)c1oc2ccc(S(=O)(=O)n3nc(-c4ccc(OC)cc4)cc3N)cc2c1C,-,58,-,-,-,-
CCCCCOc1ccc(Br)cc1/C(C)=N/NC1=NCCN1,-,63,.,-,-,-
CC(=O)c1ccc(N2CCN(C(=O)c3cc(S(=O)(=O)N4CCOCC4)ccc3C)CC2)cc1,-,-,.,-,-,.
Cc1ccc(CN=C(N)Nc2nc(C)cc(C)n2)cc1,-,73,-,-,-,-
O=c1[nH]c(CSc2nnnn2-c2ccc(Cl)cc2)nc2ccccc12,-,-,-,-,-,.
CC(C)(C)c1ccc(-c2noc(-c3ccno3)n2)cc1,-,-,-,-,-,.
O=C1CC(c2ccc3c(c2)OCCO3)Oc2ccccc21 (centres undefined),-,-,.,-,-,.
CCc1ccc(S(=O)(=O)/N=C2\C=C(Nc3ccc(O)cc3)C(=O)c3ccccc32)cc1,-,54,.,-,-,52
COCCn1c(C)cc(C2=NNC(=Nc3ccc(Cl)cc3Cl)SC2)c1C,-,-,-,-,-,.
CN(C(=O)Nc1cnccc1C(F)(F)F)C1CCCCC1,-,-,-,-,-,.
COc1ccc(Br)cc1/C(C)=N/NC1=NCCN1,-,67,-,-,-,-
Cn1c2ccccc2c(=O)c2ccc(C#CC3(N)CCCCC3)cc21,-,-,.,-,-,-
SMILES,UPR XBP1 act,Jurkat NFkB inh,CHOP inh,CHOP UPR activ,697 NFkB inh,Jurkat NFkB conf
Cc1ccccc1S(=O)(=O)Nc1nc2ccccc2nc1N1CCc2ccccc2C1,-,-,-,-,-,-
Cc1cc(C)c(C)c(OCC(=O)NCC2CCCO2)c1 (centres undefined),-,-,-,-,-,.
CC1(C)CC2CC(C)(CN2S(=O)(=O)c2ccc(C(=O)Nc3cccc(S(=O)(=O)N4CCOCC4)c3)cc2)C1 (centres undefined),-,63,-,-,-,69
C/C(=C\C(=O)c1ccc(Br)cc1)NCc1ccccc1,-,-,-,-,-,.
COc1ccc(Cl)cc1NC(=O)c1cc(-c2ccc(C)cc2O)n[nH]1,-,-,-,-,-,.
Cc1cccc(N2CCN(C(=O)c3cccc(N4CCCC4=O)c3)C(C)C2)c1 (centres undefined),-,56,.,-,-,-
CCOCCCNC(=O)CN1CCN(Cc2ccc(Cl)cc2)C1=O,-,-,.,-,-,.
O=[N+]([O-])c1ccc(N2CCN(c3cccc(Cl)c3)CC2)nc1,-,61,.,-,-,-
Cc1cccc(S(=O)(=O)Nc2ccc(-c3nc4ccc(C)cc4s3)cc2)c1,-,-,-,-,-,-
CCOc1ccc2c(c1)OC(c1ccc(OC)cc1)(C(F)(F)F)NC2=O (centres undefined),-,57,-,-,-,-

# Screening data (PubChem)
